ChEMBL document CHEMBL1131769, “Orally bioavailable nonpeptide vitronectin receptor antagonists with efficacy in an osteoporosis model” (Bioorg Med Chem Lett, 1999)

Tests used:
[1] = target: Integrin alpha-IIb/beta-3 (Homo sapiens, UniProt P05106+P08514); experiment: Binding affinity for alpha IIb beta3 integrin; assay type: protein-complex assay
How it was run: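 Competitive binding to human αIIbβ3, with 3H-SK&F 107260 as the displaced ligand. Ki is the mean of two to three separate experiments.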

Homo sapiens [2] = species on record: Homo sapiens; experiment: In vitro inhibitory activity against human platelet aggregation; assay type: functional
How it was run: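 Inhibition of ADP-induced aggregation in human platelet-rich plasma.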

[3] = Plasma clearance of the compound; assay type: ADME, organism-based; conditions: rat
How it was run: (§1)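 Rat pharmacokinetics from plasma concentration–time data in two to three separate animals, by non-compartmental analysis. Oral bioavailability was taken from dose-normalized i.v. and p.o. AUC values.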

Homo sapiens [4] = species on record: Homo sapiens; experiment: In vitro inhibitory activity determined by human osteoclast resorption assay; assay type: functional
[5] = Half-life was determined; assay type: ADME, organism-based; conditions: rat, in vivo; how it was run: as §1
Integrin alpha-V/beta-3 [6] = target: T1, Integrin alpha-V/beta-3 (Homo sapiens, UniProt P05106+P06756); experiment: Binding affinity for non-peptide Vitronectin receptor (alpha V beta 3); assay type: protein-complex assay
T1 sequence (P05106 27-788 limits assumed): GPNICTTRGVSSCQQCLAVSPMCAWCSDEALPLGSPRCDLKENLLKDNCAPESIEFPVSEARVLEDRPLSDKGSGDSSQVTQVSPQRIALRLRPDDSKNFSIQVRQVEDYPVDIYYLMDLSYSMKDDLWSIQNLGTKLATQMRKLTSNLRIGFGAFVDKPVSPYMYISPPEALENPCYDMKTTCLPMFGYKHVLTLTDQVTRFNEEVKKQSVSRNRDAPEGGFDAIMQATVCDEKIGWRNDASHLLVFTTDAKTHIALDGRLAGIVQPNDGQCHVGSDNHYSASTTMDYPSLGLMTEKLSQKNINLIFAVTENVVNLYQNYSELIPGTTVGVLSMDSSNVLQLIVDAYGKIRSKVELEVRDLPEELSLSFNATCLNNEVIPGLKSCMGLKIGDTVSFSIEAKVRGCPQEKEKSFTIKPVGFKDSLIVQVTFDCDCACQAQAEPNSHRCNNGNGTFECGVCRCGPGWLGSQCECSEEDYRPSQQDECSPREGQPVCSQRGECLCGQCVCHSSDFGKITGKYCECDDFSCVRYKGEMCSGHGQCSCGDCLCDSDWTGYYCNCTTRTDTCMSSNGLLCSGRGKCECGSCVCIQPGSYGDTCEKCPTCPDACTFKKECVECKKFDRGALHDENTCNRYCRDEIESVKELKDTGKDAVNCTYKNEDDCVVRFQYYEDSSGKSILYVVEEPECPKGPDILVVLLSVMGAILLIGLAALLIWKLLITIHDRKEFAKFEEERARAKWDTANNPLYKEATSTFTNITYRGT
T1 sequence (P06756 31-889 limits assumed): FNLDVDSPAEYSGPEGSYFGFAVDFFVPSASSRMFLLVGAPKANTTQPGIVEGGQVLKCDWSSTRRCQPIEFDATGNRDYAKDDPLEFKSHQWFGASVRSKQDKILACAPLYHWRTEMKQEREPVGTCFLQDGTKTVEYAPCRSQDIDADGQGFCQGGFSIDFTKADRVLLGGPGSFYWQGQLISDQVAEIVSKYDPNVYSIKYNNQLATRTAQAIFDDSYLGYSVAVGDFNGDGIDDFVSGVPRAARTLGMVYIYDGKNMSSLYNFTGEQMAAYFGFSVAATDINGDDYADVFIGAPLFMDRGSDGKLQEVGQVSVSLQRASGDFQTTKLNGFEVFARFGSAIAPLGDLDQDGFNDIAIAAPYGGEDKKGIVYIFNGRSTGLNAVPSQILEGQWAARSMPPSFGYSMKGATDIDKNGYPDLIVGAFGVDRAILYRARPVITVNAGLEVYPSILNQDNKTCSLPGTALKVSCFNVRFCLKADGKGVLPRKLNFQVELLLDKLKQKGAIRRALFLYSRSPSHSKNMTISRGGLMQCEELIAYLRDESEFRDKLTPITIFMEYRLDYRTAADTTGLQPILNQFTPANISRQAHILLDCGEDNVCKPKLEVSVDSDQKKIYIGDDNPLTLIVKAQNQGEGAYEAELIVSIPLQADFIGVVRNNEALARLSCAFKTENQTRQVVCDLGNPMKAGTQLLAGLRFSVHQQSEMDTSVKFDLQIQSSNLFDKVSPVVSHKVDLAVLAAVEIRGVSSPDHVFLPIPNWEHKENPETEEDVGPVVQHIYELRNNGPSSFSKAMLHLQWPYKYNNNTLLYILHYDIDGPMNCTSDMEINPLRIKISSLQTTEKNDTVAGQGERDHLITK
T1 sequence (P06756 891-1048 limits assumed): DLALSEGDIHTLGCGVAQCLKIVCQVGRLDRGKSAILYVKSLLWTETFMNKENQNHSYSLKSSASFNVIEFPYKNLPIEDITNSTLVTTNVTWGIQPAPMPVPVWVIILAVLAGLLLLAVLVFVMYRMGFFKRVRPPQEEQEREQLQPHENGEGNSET
How it was run: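 Competitive binding to human αvβ3, with 3H-SK&F 107260 as the displaced radioligand. Ki is the mean of two to three separate experiments.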

Integrin alpha-V/beta-5 = Integrin alpha-V/beta-5 (Homo sapiens, UniProt P06756+P18084); experiment: Binding affinity for integrin alpha V beta 5 receptor; assay type: protein-complex assay
Integrin alpha-V/beta-5, sequence (P06756 31-889 limits assumed): as the sequence (P06756 31-889 limits assumed) above
Integrin alpha-V/beta-5, sequence (P06756 891-1048 limits assumed): as the sequence (P06756 891-1048 limits assumed) above
Integrin alpha-V/beta-5, sequence (P18084 24-799 limits assumed): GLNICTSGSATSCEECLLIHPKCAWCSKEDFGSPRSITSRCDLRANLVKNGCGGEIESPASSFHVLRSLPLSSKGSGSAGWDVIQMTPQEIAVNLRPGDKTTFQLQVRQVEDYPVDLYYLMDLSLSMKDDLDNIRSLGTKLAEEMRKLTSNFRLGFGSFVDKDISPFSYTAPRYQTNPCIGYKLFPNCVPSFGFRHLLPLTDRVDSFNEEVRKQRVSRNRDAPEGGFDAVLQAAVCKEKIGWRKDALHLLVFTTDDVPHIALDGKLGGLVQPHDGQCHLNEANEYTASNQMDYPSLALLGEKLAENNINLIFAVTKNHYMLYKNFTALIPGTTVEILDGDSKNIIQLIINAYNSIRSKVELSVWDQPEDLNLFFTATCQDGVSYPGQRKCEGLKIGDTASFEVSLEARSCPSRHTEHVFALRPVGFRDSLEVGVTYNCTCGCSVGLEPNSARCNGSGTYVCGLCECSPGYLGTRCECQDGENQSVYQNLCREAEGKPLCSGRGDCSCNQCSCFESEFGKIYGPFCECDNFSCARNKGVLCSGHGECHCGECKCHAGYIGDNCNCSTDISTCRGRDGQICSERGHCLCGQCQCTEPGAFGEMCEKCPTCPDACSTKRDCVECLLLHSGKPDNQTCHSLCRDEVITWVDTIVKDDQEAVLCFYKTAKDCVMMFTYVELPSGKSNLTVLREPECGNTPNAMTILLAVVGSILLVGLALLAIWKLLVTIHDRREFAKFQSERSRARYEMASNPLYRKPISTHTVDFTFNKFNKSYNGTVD

Rattus norvegicus = experiment: In vivo inhibitory activity against bone resorption of calcium response determined in thyroidparathyroidectomized rat model at 2.53 mg/kg/hr after 6 hr; assay type: functional
How it was run: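 Thyroparathyroidectomized rats received compound by continuous i.v. infusion at 2.53 mg/kg/hr. Inhibition of the calcemic response was read after 6 hr.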

[7] = target: Integrin alpha-5/beta-1 (Homo sapiens); experiment: Binding affinity for alpha 5 beta 1 receptor
[8] = Oral bioavailability in rat; assay type: ADME, organism-based; conditions: in vivo; how it was run: as §1
Integrin alpha-V/beta-3 [9] = target: T1, Integrin alpha-V/beta-3; experiment: Inhibition of HEK 293 cell adhesion to vitronectin by alpha V beta 3; assay type: cell-based, HEK293
How it was run: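 Cell-based αvβ3 affinity. HEK 293 cells transfected with human αvβ3 were tested for inhibition of adhesion of purified human vitronectin. IC50 is the mean of two experiments run in triplicate with an internal standard.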

Integrin alpha-IIb/beta-3, sequence (P05106 27-788 limits assumed): as the sequence (P05106 27-788 limits assumed) above
Integrin alpha-IIb/beta-3, sequence (P08514 32-887 limits assumed): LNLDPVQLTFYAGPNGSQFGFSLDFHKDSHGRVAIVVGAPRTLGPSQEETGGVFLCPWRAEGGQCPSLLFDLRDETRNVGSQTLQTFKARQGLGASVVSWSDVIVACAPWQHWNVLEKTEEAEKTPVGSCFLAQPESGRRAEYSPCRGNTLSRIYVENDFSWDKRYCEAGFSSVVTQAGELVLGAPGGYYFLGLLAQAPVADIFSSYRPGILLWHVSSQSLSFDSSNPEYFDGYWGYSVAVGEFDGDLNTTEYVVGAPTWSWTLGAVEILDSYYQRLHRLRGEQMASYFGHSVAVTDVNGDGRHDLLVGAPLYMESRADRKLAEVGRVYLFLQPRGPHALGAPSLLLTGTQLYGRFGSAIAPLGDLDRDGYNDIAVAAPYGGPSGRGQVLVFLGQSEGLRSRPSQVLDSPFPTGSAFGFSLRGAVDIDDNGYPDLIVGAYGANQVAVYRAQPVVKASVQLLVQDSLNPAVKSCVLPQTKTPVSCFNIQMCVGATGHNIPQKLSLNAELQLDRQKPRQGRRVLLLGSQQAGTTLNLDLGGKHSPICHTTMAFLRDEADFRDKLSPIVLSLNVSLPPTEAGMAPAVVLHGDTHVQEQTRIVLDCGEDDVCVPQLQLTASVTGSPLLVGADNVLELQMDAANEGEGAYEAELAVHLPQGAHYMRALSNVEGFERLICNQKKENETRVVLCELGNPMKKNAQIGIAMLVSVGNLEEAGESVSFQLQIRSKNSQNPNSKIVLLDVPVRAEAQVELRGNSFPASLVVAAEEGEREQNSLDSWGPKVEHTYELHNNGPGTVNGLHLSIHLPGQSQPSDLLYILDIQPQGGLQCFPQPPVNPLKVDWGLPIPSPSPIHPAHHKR
Integrin alpha-IIb/beta-3, sequence (P08514 891-1039 limits assumed): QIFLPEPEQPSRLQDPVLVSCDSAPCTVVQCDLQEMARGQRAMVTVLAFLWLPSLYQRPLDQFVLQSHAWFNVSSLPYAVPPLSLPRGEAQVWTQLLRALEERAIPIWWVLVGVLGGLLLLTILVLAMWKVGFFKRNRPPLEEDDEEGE

Ki [1] [µM]	IC50 (Homo sapiens [2]) [µM]	clearance [3] [mL/min/kg]	IC50 (Homo sapiens [4]) [nM]	half-life [5] [min]	Ki (Integrin alpha-V/beta-3 [6]) [nM]	Ki (Integrin alpha-V/beta-5) [nM]	Ki [7] [µM]	bioavailability [8] [%]	IC50 (Integrin alpha-V/beta-3 [9]) [nM]	SMILES	inhibition in vivo at 2.53 mg/kg/hr (Rattus norvegicus) [%]
9	> 200	3	48	181	4	1.3	18	100	60	O=C(O)C[C@@H]1Cc2ccc(OCCCNc3ccccn3)cc2Cc2ccccc21	85
> 50					23				1800	CN(Cc1nc2ccccc2[nH]1)C(=O)c1ccc2c(c1)Cc1ccccc1C(CC(=O)O)C2 (stereo not given)	
30					8				65	O=C(O)CC1Cc2ccc(OCCCNc3ccccn3)cc2Cc2ccccc21 (stereo not given)	
				9				3		CN(Cc1nc2ccccc2[nH]1)C(=O)c1ccc2c(c1)CN(C)C(=O)[C@H](CC(=O)O)N2	
					550					O=C(O)C[C@H]1Cc2ccc(OCCCNc3ccccn3)cc2Cc2ccccc21	
